Reference: ChEMBL document CHEMBL5712078, “BRD9 Inhibition, Alone or in Combination with Cytostatic Compounds as a Therapeutic Approach in Rhabdoid Tumors” (Int J Mol Sci, 2017)
The source made the active and inactive calls. The rule behind the calls is not given here.

How the values were obtained:
[1] = system: G-401; experiment: Induction of cell cycle arrest in human G-401 cells assessed as accumulation of cells at G1 phase incubated for 72 hrs by flow cytometry analysis; format: functional, cell-based; conditions: dose 5-20 µM
Summary of the method: (§1)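 72 h DAPI flow-cytometry cell-cycle assay. Chla266 in IMDM/20% FBS seeded at 30,000 cells/mL; G401 in DMEM/10% FBS at 10,000 cells/mL; 1 mL/well, 37 °C, 5% CO2. Next day the medium was replaced with inhibitor at final 0, 5, 10 or 20 µM. Cells were harvested, PBS-washed, and the G1 percentage was read. n ≥ 3, mean ± SD, one-way ANOVA vs control.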

[2] = system: BT-12; experiment: Anti-proliferative activity against human BT-12 cells assessed as inhibition cell growth incubated for 72 hrs in presence of carboplatin by MTT-based Chou-Talalay method; format: functional; conditions: BT-12, 72 h
Summary of the method: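 Combination MTT assay. I-BRD9 and carboplatin, doxorubicin or vincristine were given together at a fixed 10:1 ratio, with cytostatics 0.0001–10 µM final, added 24 h after seeding. MTT read-out at 570/630 nm after 3 h formazan solubilisation. Combination index from the Chou–Talalay median-effect method: CI <1 synergism, CI >1 antagonism. n ≥3.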

[3] = system: CHLA-266; experiment: Induction of cell cycle arrest in human CHLA-266 cells assessed as accumulation of cells at G1 phase at 20 uM incubated for 72 hrs by flow cytometry analysis (reference value: 74.2+/-3.6%); format: functional
Summary of the method: (§2)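 Cell cycle. Seeding and 72 h treatment as for the apoptosis assay, with I-BRD9 or BI-9564 at 0, 5, 10 or 20 µM final. A 100 µL cell suspension was stained with DAPI and read by flow cytometry. Percentage of cells in G1, n ≥3, mean ± SD, one-way ANOVA versus control.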

[4] = system: G-401; experiment: Anti-proliferative activity against human G-401 cells assessed as cell viability incubated for 72 hrs by MTT assay; format: functional, cell-based; conditions: G-401, 72 h
Summary of the method: (§3)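 MTT proliferation assay. Cells were seeded at 3000 (BT16, KD, G401) or 5000 (BT12, Chla266) cells per well and drug was added after 24 h, final 0.001–100 µM. Read at 72 or 144 h; 144 h wells got fresh medium and drug on day 3. MTT for 3 h, formazan dissolved in isopropanol/0.04 N HCl, absorbance at 570/630 nm. Technical triplicates, ≥3 independent runs, IC50 derived.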

[5] = system: BT-12; experiment: Anti-proliferative activity against human BT-12 cells assessed as cell viability incubated for 72 hrs by MTT assay; format: functional, cell-based; conditions: BT-12, 72 h; summary of the method: as §3
[6] = system: G-401; experiment: Induction of apoptosis in human G-401 cells assessed as necrotic cells at 20 uM incubated for 72 hrs by flow cytometry analysis (Rvb= 5.7+/-1.9 %); format: functional
Summary of the method: (§4)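 Annexin V/PI flow assay. G401 at 10,000 cells/mL and BT12 or Chla266 at 30,000 cells/mL were seeded in 12-well plates. Next day medium was replaced with medium holding I-BRD9 or BI-9564 at 0, 5, 10 or 20 µM final for 72 h. Cells were washed in PBS, stained with FITC-Annexin V and propidium iodide for 15 min in the dark at room temperature, then read by flow cytometry. Percentage of dead cells, n ≥3, mean ± SD, one-way ANOVA versus control.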

[7] = system: G-401; experiment: Induction of cell cycle arrest in human G-401 cells assessed as accumulation of cells at G1 phase at 5 uM incubated for 72 hrs by flow cytometry analysis (reference value: 46.7+/-1.9%); format: functional; summary of the method: as §1
[8] = system: CHLA-266; experiment: Induction of apoptosis in human CHLA-266 cells assessed as necrotic cells at 10 uM incubated for 72 hrs by flow cytometry analysis (Rvb= 5.0+/-0.3 %)
[9] = system: BT-12; experiment: Synergistic cytotoxicity against human BT-12 cells assessed as combination index incubated for 72 hrs in presence of carboplatin by MTT-based Chou-Talalay method; format: functional
Summary of the method: (§5)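 MTT combination assay. BT12 in IMDM/20% FBS at 5000 cells/well; G401 in DMEM/10% FBS. Drugs added 24 h after seeding, with I-BRD9 and cytostatic at a fixed 10:1 ratio (final ranges 0.001–100 µM and 0.0001–10 µM). After 72 h: MTT for 3 h, dissolved in isopropanol/0.04 N HCl, read at 570/630 nm. Technical triplicates, ≥3 independent runs; combination index by Chou–Talalay median-effect analysis.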

[10] = system: G-401; experiment: Induction of apoptosis in human G-401 cells assessed as necrotic cells at 10 uM incubated for 72 hrs by flow cytometry analysis (Rvb= 5.7+/-1.9 %); format: functional; summary of the method: as §4
[11] = system: G-401; experiment: Synergistic cytotoxicity against human G-401 cells assessed as combination index incubated for 72 hrs in presence of doxorubicin by MTT-based Chou-Talalay method; format: functional; summary of the method: as §5
[12] = Anti-proliferative activity against human KD cells assessed as cell viability incubated for 72 hrs by MTT assay; format: functional, cell-based; summary of the method: as §3
[13] = system: BT-12; experiment: Induction of cell cycle arrest in human BT-12 cells assessed as accumulation of cells at G1 phase at 10 uM incubated for 72 hrs by flow cytometry analysis (reference value: 69+/-1.9%); format: functional; summary of the method: as §2
[14] = system: BT-12; experiment: Induction of cell cycle arrest in human BT-12 cells assessed as accumulation of cells at G1 phase at 5 uM incubated for 72 hrs by flow cytometry analysis (Rvb =69+/-1.9%); format: functional; summary of the method: as §2
[15] = system: G-401; experiment: Induction of apoptosis in human G-401 cells assessed as necrotic cells incubated for 72 hrs by flow cytometry analysis; format: functional, cell-based; conditions: dose 5-20 µM; summary of the method: as §4
[16] = system: CHLA-266; experiment: Cytotoxicity against human CHLA-266 cells assessed as change in cell viability at 5 to 20 uM treated for 72 hrs; format: functional, cell-based; conditions: dose 5-20 µM; summary of the method: as §4
[17] = system: CHLA-266; experiment: Induction of apoptosis in human CHLA-266 cells assessed as necrotic cells at 20 uM incubated for 72 hrs by flow cytometry analysis (Rvb= 5.0+/-0.3 %)
[18] = system: CHLA-266; experiment: Anti-proliferative activity against human CHLA-266 cells assessed as cell viability incubated for 144 hrs by MTT assay; format: functional, cell-based; conditions: CHLA-266, 144 h; summary of the method: as §3
[19] = system: BT-12; experiment: Induction of cell cycle arrest in human BT-12 cells assessed as accumulation of cells at G1 phase incubated for 72 hrs by flow cytometry analysis; format: functional, cell-based; conditions: dose 5-20 µM; summary of the method: as §2
[20] = system: G-401; experiment: Induction of cell cycle arrest in human G-401 cells assessed as accumulation of cells at G1 phase at 20 uM incubated for 72 hrs by flow cytometry analysis (reference value: 46.7+/-1.9 %); format: functional; summary of the method: as §1
[21] = system: G-401; experiment: Induction of cell cycle arrest in human G-401 cells assessed as accumulation of cells at G1 phase at 10 uM incubated for 72 hrs by flow cytometry analysis (Rvb =46.7+/-1.9 %); format: functional; summary of the method: as §1
[22] = system: BT-12; experiment: Induction of apoptosis in human BT-12 cells assessed as necrotic cells incubated for 72 hrs by flow cytometry analysis; format: functional, cell-based; conditions: dose 5-20 µM; summary of the method: as §4
[23] = system: G-401; experiment: Synergistic cytotoxicity against human G-401 cells assessed as combination index incubated for 72 hrs in presence of vincristine by MTT-based Chou-Talalay method; format: functional; summary of the method: as §5
[24] = system: CHLA-266; experiment: Anti-proliferative activity against human CHLA-266 cells assessed as cell viability incubated for 72 hrs by MTT assay; format: functional, cell-based; conditions: CHLA-266, 72 h; summary of the method: as §3
[25] = system: CHLA-266; experiment: Induction of cell cycle arrest in human CHLA-266 cells assessed as accumulation of cells at G1 phase at 10 uM incubated for 72 hrs by flow cytometry analysis (reference value: 74.2+/-3.6%); format: functional; summary of the method: as §2

For `CCn1cc(-c2cccc(C(F)(F)F)c2)c2sc(C(=N)NC3CCS(=O)(=O)CC3)cc2c1=O`, the Activity [1] was “Dose-Dependent Effect”, the IC50 [2] was 40.9 µM and the Activity [3] was 89.3%. The IC50 [4] was 13.4 µM, the IC50 [5] was 21.2 µM and the Activity [6] was 70.8%. The Activity [7] was 53%, the Activity [8] was 11.7% and the CI [9] was 1.01. For the same compound, the Activity [10] was 18.8%, the CI [11] was 1.2 and the IC50 [12] was 8.1 µM. The Activity [13] was 80.1%, the Activity [14] was 75% and the Activity [15] was “Dose-Dependent Effect”. The Activity [16] was “Active”, the Activity [17] was 25% and the IC50 [18] was 24.7 µM. The Activity [19] was “Dose-Dependent Effect”, the Activity [20] was 78.1% and the Activity [21] was 67.1%. For the same compound, the Activity [22] was “Dose-Dependent Effect”, the CI [23] was 9 and the IC50 [24] was 13.3 µM. The Activity [25] was 82.7%.
